Assay outcomes (PubChem)
TRPC6 inh: mouse TRPC6 channel inhibition; Q61143; HEK293-TRPC6, membrane potential dye, ACh-evoked depolarization; hits give low values; B-score at 10 µM; actives 1.1% (n = 310,000);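 active = B-score under library mean minus 3 SD, initial fluorescence not abnormally high, positive integrated signal ratio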;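 also: B-score derived from integrated fluorescence ratio over the kinetic read; more negative B-score means stronger inhibition of depolarization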
Target sequence (Q61143 whole entry, looked up): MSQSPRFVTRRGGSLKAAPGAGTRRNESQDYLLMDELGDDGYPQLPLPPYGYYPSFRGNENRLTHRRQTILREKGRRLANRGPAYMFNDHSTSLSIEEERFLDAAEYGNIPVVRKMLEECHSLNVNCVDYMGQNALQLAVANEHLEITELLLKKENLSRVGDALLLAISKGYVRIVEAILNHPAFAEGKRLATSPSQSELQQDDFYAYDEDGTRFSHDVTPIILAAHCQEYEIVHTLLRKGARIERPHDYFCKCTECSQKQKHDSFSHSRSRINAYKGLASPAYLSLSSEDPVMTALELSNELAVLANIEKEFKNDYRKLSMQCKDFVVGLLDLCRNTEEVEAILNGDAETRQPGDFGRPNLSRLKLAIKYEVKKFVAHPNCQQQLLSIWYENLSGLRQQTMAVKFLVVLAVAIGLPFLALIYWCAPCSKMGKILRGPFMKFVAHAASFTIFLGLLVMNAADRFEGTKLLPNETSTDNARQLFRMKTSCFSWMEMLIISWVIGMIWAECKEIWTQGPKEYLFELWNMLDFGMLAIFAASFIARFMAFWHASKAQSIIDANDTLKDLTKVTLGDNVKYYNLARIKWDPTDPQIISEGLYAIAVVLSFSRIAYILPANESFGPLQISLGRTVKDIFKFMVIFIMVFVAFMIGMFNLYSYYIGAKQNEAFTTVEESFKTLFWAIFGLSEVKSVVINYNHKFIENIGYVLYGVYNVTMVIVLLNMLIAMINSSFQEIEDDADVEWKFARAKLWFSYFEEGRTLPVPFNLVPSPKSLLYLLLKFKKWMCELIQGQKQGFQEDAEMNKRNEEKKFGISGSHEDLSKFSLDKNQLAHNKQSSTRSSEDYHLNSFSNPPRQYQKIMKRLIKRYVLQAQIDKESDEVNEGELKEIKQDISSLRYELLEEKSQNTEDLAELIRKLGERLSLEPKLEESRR
TRPC4 potent: allosterically enhances the mouse TRPC4 cation channel. Q9QUQ5. HEK293 TRPC4beta/mu-opioid, DAMGO EC20, Fluo-4 Ca2+ flux; hits give high values. B-score at 10 µM. actives 0.42% (n = 310,000). AID 2227;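 active = B-score of calcium response area above 5 SD of library B-scores, with initial fluorescence ratio within 5 SD of library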;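 also: B-score of integrated fluorescence ratio over time as area under calcium response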
TRPC4 block: TRPC4 (mouse) channel inhibition; Q9QUQ5; HEK293 TRPC4beta/mu-opioid, DAMGO-evoked Fluo4 calcium flux; hits give low values; B-score at 10 µM; actives 0.39% (n = 300,000);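 active = B-score over 3 SD under the library average, no early fluorescence shift, positive overall ratio signal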
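Assay system: TRPC4beta/mu-opioid receptor HEK293 cell line; compound dosing: single concentration per test compound; detection: Fluo4 Ca2+ flux fluorescence; evaluation: per-well B score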
TRPC6 activator: mouse TRPC6 channel activation; B-score at 10 µM; HEK293-TRPC6 membrane potential dye fluorescence; hits give high values; Q61143; actives 0.13% (n = 310,000);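 active = B-score of the integrated fluorescence ratio above library mean plus 3 SD, and starting fluorescence ratio within library mean plus 5 SD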;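 also: higher score means more depolarization so channel activation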
TRPC4 agonist: TRPC4 (mouse) channel activation; Q9QUQ5; HEK293 TRPC4beta/mu-opioid, Fluo4 calcium fluorescence; hits give high values; B-score at 10 µM; actives 0.49% (n = 310,000); AID 2237;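 active = B-score above 5 SD of library B-scores, and initial fluorescence ratio not above library mean plus 5 SD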;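 also: positive B-score marks a calcium rise read as TRPC4 activation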
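System – HEK293 cells stably co-expressing mouse TRPC4beta and mu-opioid receptor · Signal – Fluo4 calcium-sensitive dye fluorescence, kinetic, 1 Hz baseline · Benchmarks – buffer (low) and maximal DAMGO (high) · Read-out – B score of integrated fluorescence ratio per well · Incubation – dye loading 45 min room temperature, 110 s kinetic read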
TRPC4 spec 2: mouse TRPC4 off-target activity of TRPC6 inhibitors, second screen | shares compounds with TRPC6 inh | HEK293 TRPC4/MOR, membrane potential dye fluorescence; channel activated by saturating DAMGO dose | inhibition, % at 10 µM | actives 42% (n = 920) | AID 2776;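 active = compounds whose fluorescence signal differed from control wells by over 3 SD, either direction, in both duplicate plates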
TRPC4 spec: mouse TRPC4 off-target activity of TRPC6 inhibitors; shares compounds with TRPC6 inh; HEK293 TRPC4/mu-opioid, membrane potential fluorescence; activity change, negative = inhibition, % at 10 µM; actives 61% (n = 920);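 active = rise or fall in signal beyond 3 SD of buffer-only wells in both replicate plates, either sign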;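 also: integrated kinetic ratio of fluorescence range over baseline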
HEK293 MPD ctr 2-1: second counter-screen for TRPC6 inhibitors: parental HEK293 cells; shares compounds with TRPC6 inh; parental HEK293 membrane potential dye fluorescence; maximal acetylcholine challenge after compound addition; signal change vs control, % at 10 µM; actives 31% (n = 920); AID 2779;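 active = membrane potential signal moving either way by over 3 SD of the maximum-effect control, in both duplicate plates, meaning non-specific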
HEK293 MPD ctr-1: parental HEK293 nonspecific activity of TRPC6 inhibitors. shares compounds with TRPC6 inh. parental HEK293 membrane potential dye fluorescence. membrane potential signal change, % at 10 µM. actives 60% (n = 920);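 active = membrane potential signal shifting up or down by more than 3 SD of buffer-only wells, on both duplicate plates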
HEK293 MPD ctr-2: checks TRPC6 modulator effects in parental HEK293 cells; shares compounds with TRPC6 inh; membrane potential dye fluorescence; membrane potential signal change, % at 10 µM; actives 51% (n = 2,400); AID 488924;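 active = membrane potential signal moves up or down beyond 5 SD from buffer-only wells, on both duplicate plates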
HEK293 MPD ctr 2-2: parental HEK293 nonspecific activity of TRPC6 modulators, second screen | actives 14% (n = 2,400) | membrane potential dye fluorescence; after compound, maximal acetylcholine stimulation | shares compounds with TRPC6 inh | inhibition, % at 10 µM;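 active = membrane potential signal drops by more than 5 SD from the mean control signal, in both duplicate plates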;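 also: plate controls were acetylcholine ECmax control wells for no effect and buffer only wells for full effect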
TRPC4 ctr mod: mouse TRPC4 off-target activity of TRPC6 modulators | shares compounds with TRPC6 inh | HEK293 TRPC4/mu-opioid, membrane potential fluorescence | percent change from control (negative = decrease, positive = increase), % at 10 µM | actives 69% (n = 2,400) | AID 488927;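 active = membrane potential signal moved up or down beyond 5 SD of buffer control wells, in both duplicate plates, actives on both sides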;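 also: plate controls were assay buffer wells for no effect and DAMGO maximal-effect wells for full effect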
TRPC4 ctr inh 2: mouse TRPC4 off-target activity of TRPC6 modulators, second screen | actives 55% (n = 2,400) | inhibition, % at 10 µM | shares compounds with TRPC6 inh | HEK293 TRPC4/mu-opioid, membrane potential dye fluorescence; stimulated with maximal-effect DAMGO;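 active = drop in membrane potential signal beyond 5 SD of the control wells in both duplicate plates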;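 also: TRPC4 counter screen for TRPC6 hits run under conditions tuned for TRPC6 not TRPC4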
TRPC6 block conf: mouse TRPC6 inhibitor confirmation. AID 488960. inhibition, % at 10 µM. actives 43% (n = 3,300). HEK293-TRPC6, membrane potential dye, ACh-evoked depolarization. shares compounds with TRPC6 inh;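 active = fluorescence ratio falls more than 5 SD below the full-stimulation control mean, in both duplicate runs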;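 also: integrated fluorescence ratio of peak minus minimum over baseline after agonist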
TRPC6 act confirm: confirmation of mouse TRPC6 activators; shares compounds with TRPC6 inh; HEK293-TRPC6 membrane potential dye fluorescence, FDSS; activation, % at 10 µM; actives 11% (n = 2,800); AID 488961;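 active = ratio signal rise beyond 5 SD above unstimulated control wells' mean, seen in both duplicate runs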;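 also: plate controls were buffer EC0 wells for no effect and acetylcholine ECmax response for full effect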
The depositor's hits bear a star; i = inactive; / = not tested or not shown; ! = repeats disagree. The list is not random: actives were taken first. Their share in the collection is about 2.3%.

SMILES	TRPC6 inh	TRPC4 potent	TRPC4 block	TRPC6 activator	TRPC4 agonist	HEK293 MPD ctr-2	HEK293 MPD ctr 2-2	TRPC4 ctr mod	TRPC4 ctr inh 2	TRPC6 block conf	TRPC6 act confirm	others
O=C(C[n+]1cc(-c2ccc(Cl)cc2)n2c1CCC2)N1c2ccccc2Sc2ccccc21	-6.2*	i	i	i	i	i	58%*	-10%*	i	73%*	i
COc1ccc(C)c2sc(N(CCCN(C)C)C(=O)CS(=O)(=O)c3ccc(F)cc3)nc12	i	i	i	i	i	/	/	/	/	/	/
Oc1cccc(-c2nc3ccccc3s2)c1	i	i	i	i	i	/	/	/	/	/	/
CCC(=O)c1ccc(N2CCN(C(=O)c3ccccc3F)CC2)c(F)c1	i	i	i	i	i	/	/	/	/	/	/
COc1ccc(NC(=O)Nc2nc(C)cc(C)n2)c(OC)c1	-5.4*	i	i	i	i	-75%*	i	-15%*	i	i	i
CCNC(=S)N1CCN(C(c2ccccc2)c2ccccc2)CC1	-5.2*	i	i	i	68*	i	i	66%*	74%*	i	i
CN1CCN(c2ccc(Cl)cc2NC(=O)c2cccc(S(=O)(=O)N(C)C)c2)CC1	-5.3*	i	i	i	i	i	i	i	34%*	i	i
COc1ccc(-n2nc(C(=O)NCC(=O)NCCC3=CCCCC3)c3ccccc3c2=O)cc1	i	i	i	i	i	/	/	/	/	/	/
CC1Cc2ccccc2N1C(=O)CN1CCCCC1 (centres undefined)	i	i	i	i	i	/	/	/	/	/	/
OC(CCN1CCOCC1)(c1ccc(Cl)cc1)C1CCCCC1 (centres undefined)	-5.7*	i	i	i	i	149%*	i	26%*	45%*	44%*	i
CC(Oc1ccc(F)cc1)C(=O)Nc1cc(S(=O)(=O)N2CCOCC2)ccc1N1CCCCC1 (centres undefined)	i	i	i	i	i	/	/	/	/	/	/
N=c1c(C(=O)NCC2CCCO2)cc2c(=O)n3ccccc3nc2n1Cc1ccccc1Cl (centres undefined)	-6.7*	78*	i	i	i	/	/	/	/	i	i	TRPC4 spec 2=48%*;TRPC4 spec=i;HEK293 MPD ctr 2-1=i;HEK293 MPD ctr-1=-456%*
O=C(Cc1ccccc1)NCC(=O)N1CCN(c2ccccc2F)CC1	i	i	i	i	i	/	/	/	/	/	/
CCn1c(SCC(N)=O)nc2sc3c(c2c1=O)CCN(C)C3	-6*	i	i	i	i	-203%*	i	-36%*	36%*	44%*	i
OCC1(O)OC[C@@H](O)[C@H]1O (some centres undefined)	i	i	i	i	i	/	/	/	/	/	/
COc1ccc2c(c1)CCCN2C(N)=Nc1ccc(Cl)cc1	-6.5*	i	i	i	i	114%*	i	16%*	69%*	i	/
O=C(CCN1C(=O)C2CC=CCC2C1=O)NC1CCCCC1 (centres undefined)	i	i	i	i	i	/	/	/	/	/	/
Cc1ccc(-c2ccc(OC(=O)c3ccc(=O)[nH]c3)c(C)c2)cc1	-5.1*	i	i	i	i	i	i	i	i	i	i
CCCN(CCC)CCCNc1ccc(C(=O)Nc2cccc(OC)c2)cc1[N+](=O)[O-]	-7.3*	i	i	i	i	/	/	/	/	i	i	TRPC4 spec 2=55%*;TRPC4 spec=-18%*;HEK293 MPD ctr 2-1=i;HEK293 MPD ctr-1=i
CCCCNC(=O)c1cc2c(=O)n3cccc(C)c3nc2n(Cc2ccncc2)c1=N	-6.7*	i	i	i	i	/	/	/	/	i	i	TRPC4 spec 2=i;TRPC4 spec=-20%*;HEK293 MPD ctr 2-1=i;HEK293 MPD ctr-1=-341%*
CC(CCN1C(Nc2ccccc2)=NC[C@@H]1Cc1ccccc1)c1ccccc1 (some centres undefined)	i	i	i	i	i	/	/	/	/	/	/
CCCNCC(O)Cn1c2ccccc2n2c(=O)cc(C)c(C#N)c12 (centres undefined)	i	i	i	i	i	/	/	/	/	/	/
Nc1nc(N2CCN(c3ccccn3)CC2)nc2ccccc12	-6.9*	i	i	i	i	/	/	/	/	62%*	i	TRPC4 spec 2=49%*;TRPC4 spec=-19%*;HEK293 MPD ctr 2-1=i;HEK293 MPD ctr-1=-232%*
OC12CCCCC1C(c1ccc3c(c1)OCO3)N(Cc1cccc(F)c1)CC2 (centres undefined)	i	i	i	i	i	/	/	/	/	/	/
CCOc1ccc(S(=O)(=O)N2CCCC(C(=O)NCc3ccccc3)C2)cc1 (centres undefined)	i	i	i	i	i	/	/	/	/	/	/
COCCN(C(=O)Cn1nnc2ccccc21)C(C(=O)NC1CCCC1)c1cccc(OC)c1OC (centres undefined)	i	i	i	i	i	/	/	/	/	/	/
COC(=O)c1cc(OC)c(OC)cc1NC(=S)NC(=O)c1ccco1	i	i	i	i	i	/	/	/	/	/	/
CCCCNC(=O)c1onc(CSc2cccc3ccccc23)c1C(=O)O	i	i	i	i	i	/	/	/	/	/	/
